Values after ≈ are worked out from the molar mass of the structure shown.

Assay type in all cases: functional
Test [1] deals with Clavispora lusitaniae. In words: Antifungal activity against Candida lusitaniae CL26 by microdilution method. Put shortly:
(§1)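 CLSI broth microdilution using twofold dilutions in RPMI 1640 with about 10³ cells/ml, incubated 48 h at 35°C. Final ranges were 0.5–256 μg/ml flucytosine and 0.25–128 μg/ml fluconazole. Cross-resistance was tested with a flucytosine gradient at constant fluconazole (8 or 16 μg/ml). MIC was read by automated plate reader as the lowest concentration giving 50% growth inhibition versus the drug-free control.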

For test [2], the system named is Clavispora lusitaniae. In words: Antifungal activity against Candida lusitaniae CL174 by microdilution method. Put shortly: as §1
On the technique in general: Broth dilution looks for growth in wells or tubes with falling amounts of substance.

In test [3] the test system is Clavispora lusitaniae. In words: Antifungal activity against Candida lusitaniae CL42 by microdilution method. Put shortly: as §1
Test [4] relates to Clavispora lusitaniae. In words: Antifungal activity against Candida lusitaniae 42720 by microdilution method. Put shortly:
as §1

Test [5] deals with Clavispora lusitaniae. In words: Antifungal activity against Candida lusitaniae CL38-5 expressing FCY2 gene by microdilution method. Put shortly:
as §1

In test [6] the test system is Clavispora lusitaniae. Briefly: Antifungal activity against Candida lusitaniae 6936 by microdilution method. Put shortly:
as §1

Test [7] relates to Clavispora lusitaniae. Briefly: Antifungal activity against fcy1-deficient Candida lusitaniae by microdilution method. Put shortly:
as §1

Test [8] deals with Clavispora lusitaniae. Briefly: Antifungal activity against Candida lusitaniae CL38-5 expressing FCY21 gene by microdilution method. Put shortly: as §1
Test [9] deals with Clavispora lusitaniae. In words: Antifungal activity against REPF URA3 fcy1-deficient Candida lusitaniae by microdilution method. Put shortly:
as §1

Test [10] concerns Clavispora lusitaniae. Briefly: Antifungal activity against fcy1(1-26)-deficient Candida lusitaniae by microdilution method. Put shortly: as §1
Test [11] has as its system Clavispora lusitaniae. Briefly: Antifungal activity against Candida lusitaniae CL32 by microdilution method. Put shortly:
as §1

Test [12] deals with Clavispora lusitaniae. In words: Antifungal activity against Candida lusitaniae CL38 by microdilution method. Put shortly:
as §1

Test [13] has as its system Clavispora lusitaniae. In words: Antifungal activity against Candida lusitaniae CL29 by microdilution method. Put shortly:
as §1

For test [14], the system named is Clavispora lusitaniae. Briefly: Antifungal activity against Candida lusitaniae CL38-5 expressing URA3 gene by microdilution method. Put shortly: as §1
Test [15] concerns Clavispora lusitaniae. In words: Antifungal activity against Candida lusitaniae CL216 by microdilution method. Put shortly:
as §1

Test [16] relates to Clavispora lusitaniae. In words: Antifungal activity against Candida lusitaniae CL119 by microdilution method. Put shortly:
as §1

Test [17] relates to Clavispora lusitaniae. Briefly: Antifungal activity against fcy1(1-119)-deficient Candida lusitaniae by microdilution method. Put shortly:
as §1

Test [18] deals with Clavispora lusitaniae. In words: Antifungal activity against Candida lusitaniae CL48 by microdilution method. Put shortly: as §1
In test [19] the test system is Clavispora lusitaniae. In words: Antifungal activity against Candida lusitaniae CL31 by microdilution method. Put shortly: as §1
Test [20] has as its system Clavispora lusitaniae. In words: Antifungal activity against Candida lusitaniae CL128 by microdilution method. Put shortly:
as §1

In general, MIC refers to the lowest concentration that inhibits growth of the organism. Read a high MIC as weaker potency. With `Nc1nc(=O)[nH]cc1F` [FLUCYTOSINE], the minimal inhibitory concentration (MIC) against Clavispora lusitaniae [1] is 64 µg/mL (≈ 496 µM); against Clavispora lusitaniae [2] it was 64 µg/mL (≈ 496 µM); against Clavispora lusitaniae [3], 64 µg/mL (≈ 496 µM); in the test on Clavispora lusitaniae [4], at most 0.5 µg/mL; against Clavispora lusitaniae [5], at most 0.5 µg/mL; against Clavispora lusitaniae [6], at most 0.5 µg/mL. The MIC with Clavispora lusitaniae [7] is 128 µg/mL (≈ 992 µM); with Clavispora lusitaniae [8] it was 32 µg/mL (≈ 248 µM); with Clavispora lusitaniae [9], at most 0.5 µg/mL; against Clavispora lusitaniae [10], 128 µg/mL (≈ 992 µM); in the test with Clavispora lusitaniae [11], 128 µg/mL (≈ 992 µM); in the test with Clavispora lusitaniae [12], 32 µg/mL (≈ 248 µM). Further, the MIC in the test with Clavispora lusitaniae [13] was 128 µg/mL (≈ 992 µM); against Clavispora lusitaniae [14], 32 µg/mL (≈ 248 µM); in the test on Clavispora lusitaniae [15], 32 µg/mL (≈ 248 µM); in the test with Clavispora lusitaniae [16], 32 µg/mL (≈ 248 µM); with Clavispora lusitaniae [17], 128 µg/mL (≈ 992 µM); with Clavispora lusitaniae [18], 32 µg/mL (≈ 248 µM). The minimal inhibitory concentration (MIC) with Clavispora lusitaniae [19] and in the test with Clavispora lusitaniae [20] was 32 µg/mL (≈ 248 µM) in each case.
Turning to `OC(Cn1cncn1)(Cn1cncn1)c1ccc(F)cc1F` [FLUCONAZOLE], the MIC was at most 0.25 µg/mL with Clavispora lusitaniae [1]; 1 µg/mL (≈ 3.27 µM) in the test with Clavispora lusitaniae [2]; 4 µg/mL (≈ 13.1 µM) in the test with Clavispora lusitaniae [3]; 2 µg/mL (≈ 6.53 µM) with Clavispora lusitaniae [4]; 2 µg/mL (≈ 6.53 µM) against Clavispora lusitaniae [5]; 2 µg/mL (≈ 6.53 µM) against Clavispora lusitaniae [6]. The MIC in the test with Clavispora lusitaniae [7] is 2 µg/mL (≈ 6.53 µM); against Clavispora lusitaniae [8], 2 µg/mL (≈ 6.53 µM); with Clavispora lusitaniae [9] it was 2 µg/mL (≈ 6.53 µM); against Clavispora lusitaniae [10], 2 µg/mL (≈ 6.53 µM); in the test on Clavispora lusitaniae [11], at most 0.25 µg/mL; in the test on Clavispora lusitaniae [12], 2 µg/mL (≈ 6.53 µM). Also, the minimum inhibitory concentration (MIC) worked out at 2 µg/mL (≈ 6.53 µM) in the test with Clavispora lusitaniae [13]; 2 µg/mL (≈ 6.53 µM) in the test on Clavispora lusitaniae [14]; 1 µg/mL (≈ 3.27 µM) against Clavispora lusitaniae [15]; 1 µg/mL (≈ 3.27 µM) against Clavispora lusitaniae [16]; 2 µg/mL (≈ 6.53 µM) in the test with Clavispora lusitaniae [17]; 2 µg/mL (≈ 6.53 µM) with Clavispora lusitaniae [18]. Further, the values for the minimal inhibitory concentration (MIC) in the test with Clavispora lusitaniae [19] and in the test on Clavispora lusitaniae [20] were 2 µg/mL (≈ 6.53 µM) and 1 µg/mL (≈ 3.27 µM), respectively.

These data come from ChEMBL document CHEMBL1649510, “Nonsense and missense mutations in FCY2 and FCY1 genes are responsible for flucytosine resistance and flucytosine-fluconazole cross-resistance in clinical isolates of Candida lusitaniae” (2009).
